Reference: ChEMBL document CHEMBL1125125, “Thiazolo[4,5-d]pyrimidine nucleosides. The synthesis of certain 3-beta-D-ribofuranosylthiazolo[4,5-d]pyrimidines as potential immunotherapeutic agents” (J Med Chem, 1990)

Tests used:
Mus musculus [1] = species on record: Mus musculus; assay: Ability to activate CBA/CaJ Mice spleen cells to proliferate in vitro by measuring new DNA synthesis in a [3H]thymidine incorporation assay at 0.01 mM; type: functional
Procedure, shortened: (§1)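 Spleen cells from CBA/CaJ mice, 1 × 10^5 per 0.2 mL, cultured with compound for 48 h in total. [3H]thymidine (0.5 μCi/0.02 mL) was added after 24 h, then cells were harvested and uptake was counted in a β-counter. Results are CPM as mean ± SD of quadruplicate assays.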

Mus musculus [2] = species on record: Mus musculus; assay: Ability to activate CBA/CaJ Mice spleen cells to proliferate in vitro by measuring new DNA synthesis in a [3H]thymidine incorporation assay at 0 mM; type: functional; procedure, shortened: as §1
Mus musculus [3] = species on record: Mus musculus; assay: Ability to activate CBA/CaJ Mice spleen cells to proliferate in vitro by measuring new DNA synthesis in a [3H]thymidine incorporation assay at 0.05 mM; type: functional; procedure, shortened: as §1
Mus musculus [4] = species on record: Mus musculus; assay: Ability to activate CBA/CaJ Mice spleen cells to proliferate in vitro by measuring new DNA synthesis in a [3H]thymidine incorporation assay at 0.20 mM; type: functional; procedure, shortened: as §1
Mus musculus [5] = species on record: Mus musculus; assay: Ability to activate CBA/CaJ Mice spleen cells to proliferate in vitro by measuring new DNA synthesis in a [3H]thymidine incorporation assay at 0.40 mM; type: functional; procedure, shortened: as §1
Semliki Forest virus [6] = assay: Effect against semliki forest virus infection in mice at an ip dose of 100 mg/kg; 6/12; type: functional; details: route intraperitoneal
Procedure, shortened: (§2)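 Female Swiss Webster mice (about 20 g) received compound or placebo ip in aqueous 2% sodium bicarbonate as half-daily doses at -24 and -18 h before virus. […] Read-outs were survivors/total over 21 days and mean survival time of mice that died. Mice dying within a day or two of dosing were excluded. Significance was by two-tailed Fisher exact test.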

Semliki Forest virus [7] = assay: Effect against semliki forest virus infection in mice at an ip dose of 200 mg/kg; 3/12; type: functional; details: route intraperitoneal; procedure, shortened: as §2
Semliki Forest virus [8] = assay: Effect against semliki forest virus infection in mice at an ip dose of 100 mg/kg; type: functional; details: route intraperitoneal; procedure, shortened: as §2
Semliki Forest virus [9] = assay: Effect against semliki forest virus infection in mice at an ip dose of 200 mg/kg; type: functional; details: route intraperitoneal; procedure, shortened: as §2
YAC-1 [10] = assay: (§3) In vivo effect on murine NK cell activity in isolated CBA/CaJ mice spleen cells and cytotoxicity measured against YAC-1 cells at a targetor ratio 100:1; type: functional, Mus musculus
Procedure, shortened: (§4)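 Female CBA/CaJ mice aged 6–8 weeks, two per group, received 150 mg/kg ip in 2% aqueous sodium bicarbonate as 75 mg/kg bid for one day; the placebo was vehicle. After 24 h, spleen cells were pooled and tested against YAC-1 targets in a 4-h 51Cr-release assay, in triplicate, at the stated effector:target ratio.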

YAC-1 [11] = assay: (§5) In vivo effect on murine NK cell activity in isolated CBA/CaJ mice spleen cells and cytotoxicity measured against YAC-1 cells at a targetor ratio 50:1; type: functional, Mus musculus; procedure, shortened: as §4
Mus musculus [12] = assay: Effect against semliki forest virus infection in mice at an ip dose of 100 mg/kg; 0/12; type: functional; details: route intraperitoneal; procedure, shortened: as §2
Mus musculus [13] = assay: Effect against semliki forest virus infection in mice at an ip dose of 200 mg/kg; 2/11; type: functional; details: route intraperitoneal; procedure, shortened: as §2
Mus musculus [14] = assay: Effect against semliki forest virus infection in mice at an ip dose of 100 mg/kg.; type: functional; details: route intraperitoneal; procedure, shortened: as §2
Mus musculus [15] = assay: Effect against semliki forest virus infection in mice at an ip dose of 200 mg/kg.; type: functional; details: route intraperitoneal; procedure, shortened: as §2
YAC-1 [16] = assay: In vivo effect on murine NK cell activity in isolated CBA/CaJ mice spleen cells and cytotoxicity measured against YAC-1 cells at a targetor ratio 100:1.; type: functional, Mus musculus; procedure, shortened: as §4
YAC-1 [17] = assay: In vivo effect on murine NK cell activity in isolated CBA/CaJ mice spleen cells and cytotoxicity measured against YAC-1 cells at a targetor ratio 50:1.; type: functional, Mus musculus; procedure, shortened: as §4
Mus musculus [18] = assay: Effect against semliki forest virus infection in mice at an ip dose of 100 mg/kg; 4/9; type: functional; details: route intraperitoneal; procedure, shortened: as §2
Mus musculus [19] = assay: Effect against semliki forest virus infection in mice at an ip dose of 200 mg/kg''; 11/11; type: functional; details: route intraperitoneal; procedure, shortened: as §2
Semliki Forest virus [20] = assay: Effect against semliki forest virus infection in mice at an ip dose of 200 mg/kg; 9/12; type: functional; details: route intraperitoneal; procedure, shortened: as §2
YAC-1 [21] = assay: as §3; type: organism-based; details: mouse; procedure, shortened: as §4
YAC-1 [22] = assay: as §5; type: organism-based; details: mouse; procedure, shortened: as §4
Semliki Forest virus [23] = assay: Effect against semliki forest virus infection in mice at an ip dose of 100 mg/kg; 11/12; type: functional; details: route intraperitoneal; procedure, shortened: as §2
Semliki Forest virus [24] = assay: Effect against semliki forest virus infection in mice at an ip dose of 200 mg/kg; 11/12; type: functional; details: route intraperitoneal; procedure, shortened: as §2

SMILES	CPM (Mus musculus [1])	CPM (Mus musculus [2])	CPM (Mus musculus [3])	CPM (Mus musculus [4])	CPM (Mus musculus [5])	Survivors (Semliki Forest virus [6]) [%]	Mean survival time (Semliki Forest virus [8]) [days]	Mean survival time (Semliki Forest virus [9]) [days]	Mean survival time (Mus musculus [14]) [days]	Mean survival time (Mus musculus [15]) [days]	Cytotoxicity (YAC-1 [16]) [%]	Cytotoxicity (YAC-1 [17]) [%]	Cytotoxicity (YAC-1 [21]) [%]	Cytotoxicity (YAC-1 [22]) [%]	also measured
Nc1nc(O)c2nc(S)n([C@@H]3O[C@H](CO)[C@@H](O)[C@H]3O)c2n1	3911	3633	5372	23092	40690	50	8	7.5	–	–	–	–	–	–	Survivors (Semliki Forest virus [7]): 25%; % cytotoxicity (YAC-1 [10]): 61.33%; % cytotoxicity (YAC-1 [11]): 43.53%
Nc1nc2c(nc(Br)n2[C@@H]2O[C@H](CO)[C@@H](O)[C@H]2O)c(=O)[nH]1	4387	5204	4835	9199	16771	–	–	–	7.7	7.1	45.44	31.33	–	–	Survivors (Mus musculus [12]): 0%; Survivors (Mus musculus [13]): 18%
Nc1nc(O)c2sc(=S)n(C3O[C@H](CO)[C@@H](O)[C@H]3O)c2n1 (stereo not given in full)	4230	3111	15711	43779	53493	–	–	–	7	>21	41.38	28.89	–	–	Survivors (Mus musculus [18]): 44%; Survivors (Mus musculus [19]): 100%
Cn1c(=O)n(C2O[C@H](CO)[C@@H](O)[C@H]2O)c2nc(N)nc(O)c21 (stereo not given in full)	6012	2000	35980	72000	94100	50	7.7	6.3	–	–	–	–	57.89	58.8	Survivors (Semliki Forest virus [20]): 75%
Nc1nc2c(sc(=O)n2[C@@H]2O[C@H](CO)[C@@H](O)[C@H]2O)c(=O)[nH]1 [ISATORIBINE]	12000	2000	54150	96680	107000	–	8	6	–	–	–	–	67.8	74.8	Survivors (Semliki Forest virus [23]): 92%; Survivors (Semliki Forest virus [24]): 92%
